Measured values taken from ChEMBL document CHEMBL1149292, “A rational utilization of high-throughput screening affords selective, orally bioavailable 1-benzyl-3-carboxyazetidine sphingosine-1-phosphate-1 receptor agonists” (J Med Chem, 2004).
Active and inactive are the calls of the source. The rule behind the calls is not given here.

Key:
[1] = target: T1, Sphingosine 1-phosphate receptor 1 (Homo sapiens, UniProt P21453); test: Displacement of [33P]sphingosine 1 phosphate from human S1P1 receptor expressed in CHO cells; type: cell-based
[2] = target: Sphingosine 1-phosphate receptor 5 (Homo sapiens, UniProt Q9H228); test: Displacement of [33P]sphingosine 1 phosphate from human S1P5 receptor expressed in CHO cells; type: cell-based
Method in brief: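 Competition binding with [33P]-labeled S1P on membranes of CHO cells stably expressing each human S1P receptor. Values are the mean of n = 3 determinations.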

[3] = target: T1, Sphingosine 1-phosphate receptor 1; test: Activity at human S1P1 receptor expressed in CHO cells by [35S]GTPgammaS binding assay; type: functional, cell-based
Method in brief: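 Agonism measured as ligand-induced [35S]-GTPγS binding to membranes of CHO cells stably expressing the human S1P receptor.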

Mus musculus = test: Decrease in peripheral blood lymphocytes in po dosed mouse after 3 hrs; type: functional
Method in brief: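 Compound given orally to mice. Peripheral blood lymphocyte counts taken 3 h after dosing, expressed as average percent decrease in n = 3 animals versus controls (n = 3). ED50 from dose-titration.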

Rattus norvegicus [4] = test: Decrease in peripheral blood lymphocyte counts in Lewis rat at 3 mg/kg, po after 24 hrs; type: functional
Method in brief: (§1)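 Rat oral dose-titration at 1–30 mpk po. Peripheral blood lymphocyte counts and plasma compound concentrations determined 24 h postdose.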

Rattus norvegicus [5] = test: Decrease in peripheral blood lymphocyte counts in Lewis rat at 10 mg/kg, po after 24 hrs; type: functional; method in brief: as §1
Rattus norvegicus [6] = test: Decrease in peripheral blood lymphocyte counts in Lewis rat at 30 mg/kg, po after 24 hrs; type: functional; method in brief: as §1
Rattus norvegicus [7] = test: Decrease in peripheral blood lymphocytes in Lewis rat at 1 mg/kg, po after 24 hrs relative to control; type: functional; parameters: scale not given: the % may be the effect or the level left; method in brief: as §1
Rattus norvegicus [8] = test: Decrease in peripheral blood lymphocytes in Lewis rat at 3 mg/kg, po after 24 relative to hrs control; type: functional; parameters: scale not given: the % may be the effect or the level left; method in brief: as §1
Rattus norvegicus [9] = test: Decrease in peripheral blood lymphocyts in Lewis rat at 10 mg/kg, po after 24 hrs relative to control; type: functional; parameters: scale not given: the % may be the effect or the level left; method in brief: as §1
[10] = Half life in rat at 2 mg/kg, po and 1 mg/kg, iv; type: ADME, organism-based; settings: in vivo
Method in brief: (§2)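 Rat PK at 2.0 mpk po and 1.0 mpk iv. Plasma compound levels measured.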

[11] = Plasma concentration in femoral artery cannulated Lewis rat at 3 mg/kg, po after 32 hrs; type: ADME, organism-based; parameters: dose 3 mg/kg, route oral
Method in brief: (§3)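 Femoral artery cannulated Lewis rats (n = 3) got a single 3 mpk oral dose. Compound plasma concentration (nM) was measured serially over time up to 72 h postdose. Peripheral blood lymphocyte counts were taken in parallel at the same time points. The same animals were later given a second 3 mpk oral dose.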

[12] = Plasma concentration in femoral artery cannulated Lewis rat at 3 mg/kg, po after 48 hrs; type: ADME, organism-based; parameters: dose 3 mg/kg, route oral; method in brief: as §3
Rattus norvegicus [13] = test: Decrease in peripheral blood lymphocyte counts in femoral artery cannulated Lewis rat at 3 mg/kg, po after 0.25 hrs; type: functional
Method in brief: (§4)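 Femoral artery cannulated Lewis rats (n = 3) given a single 3 mpk oral dose. PBL counts and plasma compound concentration sampled over time up to 72 h postdose. A repeat 3 mpk po challenge was given to the same animals.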

Rattus norvegicus [14] = test: Decrease in peripheral blood lymphocyte counts in femoral artery cannulated Lewis rat at 3 mg/kg, po after 0.5 hrs; type: functional; method in brief: as §4
Rattus norvegicus [15] = test: Decrease in peripheral blood lymphocyte counts in femoral artery cannulated Lewis rat at 3 mg/kg, po after 1 hr; type: functional; method in brief: as §4
Rattus norvegicus [16] = test: Decrease in peripheral blood lymphocyte counts in femoral artery cannulated Lewis rat at 3 mg/kg, po after 2 hrs; type: functional; method in brief: as §4
Rattus norvegicus [17] = test: Decrease in peripheral blood lymphocyte counts in femoral artery cannulated Lewis rat at 3 mg/kg, po after 6 hrs; type: functional; method in brief: as §4
Rattus norvegicus [18] = test: Decrease in peripheral blood lymphocyte counts in femoral artery cannulated Lewis rat at 3 mg/kg, po after 8 hrs; type: functional; method in brief: as §4
Rattus norvegicus [19] = test: Decrease in peripheral blood lymphocyte counts in femoral artery cannulated Lewis rat at 3 mg/kg, po after 12 hrs; type: functional; method in brief: as §4
Rattus norvegicus [20] = test: Decrease in peripheral blood lymphocyte counts in femoral artery cannulated Lewis rat at 3 mg/kg, po after 20 hrs; type: functional; method in brief: as §4
Rattus norvegicus [21] = test: Decrease in peripheral blood lymphocyte counts in femoral artery cannulated Lewis rat at 3 mg/kg, po after 48 hrs; type: functional; method in brief: as §4
Rattus norvegicus [22] = test: Decrease in peripheral blood lymphocyte counts in femoral artery cannulated Lewis rat at 3 mg/kg, po after 56 hrs; type: functional; method in brief: as §4
Rattus norvegicus [23] = test: Decrease in peripheral blood lymphocytes in Lewis rat at 30 mg/kg, po after 24 hrs relative to control; type: functional; parameters: scale not given: the % may be the effect or the level left; method in brief: as §1
[24] = Plasma clearance in rat at 2 mg/kg, po and 1 mg/kg, iv; type: ADME, organism-based; method in brief: as §2
[25] = Cmax in rat at 2 mg/kg, po and 1 mg/kg, iv; type: ADME, organism-based; settings: in vivo; method in brief: as §2
[26] = Volume of distribution at steady state in Beagle dog at 1 mg/kg, po and 0.5 mg/kg, iv; type: ADME, organism-based, Canis lupus familiaris; settings: in vivo, read-out: Vdss
Canis familiaris [27] = test: Cmax in Beagle dog at 1 mg/kg, po and 0.5 mg/kg, iv; type: ADME, organism-based, Canis lupus familiaris; settings: in vivo
Method in brief: (§5)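 Single-dose PK at 1.0 mpk po and 0.5 mpk iv. Plasma compound levels measured.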

[28] = Bioavailability in Beagle dog at 1 mg/kg, po and 0.5 mg/kg, iv; type: ADME, organism-based, Canis lupus familiaris; settings: in vivo; method in brief: as §5
[29] = Plasma clearance in rhesus monkey at 1 mg/kg, po and 0.5 mg/kg, iv; type: ADME, organism-based, Macaca mulatta; method in brief: as §5
[30] = Volume of distribution at steady state in rhesus monkey at 1 mg/kg, po and 0.5 mg/kg, iv; type: ADME, organism-based, Macaca mulatta; settings: in vivo, read-out: Vdss
[31] = Bioavailability in rhesus monkey at 1 mg/kg, po and 0.5 mg/kg, iv; type: ADME, organism-based, Macaca mulatta; settings: in vivo; method in brief: as §5
Rhesus monkey = test: Maximal decrease in peripheral blood lymphocyte in rhesus monkey at 1 mg/kg, po after 24 hrs; type: functional, organism-based; parameters: dose 1 mg/kg; settings: Macaca mulatta
Method in brief: (§6)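 Complete blood counts run alongside plasma concentrations after a single 1.0 mpk oral dose in beagle dog or rhesus monkey. Lymphocyte counts followed over time, with PBL lowering assessed at 24 h postdose.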

Canis familiaris [32] = test: Maximal decrease in peripheral blood lymphocyte in Beagle dog at 1 mg/kg, po after 24 hrs; type: functional, organism-based; parameters: dose 1 mg/kg; settings: Canis lupus familiaris; method in brief: as §6
[33] = Plasma concentration in Lewis rat at 1 mg/kg, po after 24 hrs; type: ADME, organism-based; parameters: dose 1 mg/kg, route oral; method in brief: as §1
[34] = Plasma concentration in Lewis rat at 3 mg/kg, po after 24 hrs; type: ADME, organism-based; parameters: dose 3 mg/kg, route oral; method in brief: as §1
[35] = Plasma concentration in Lewis rat at 30 mg/kg, po after 24 hrs; type: ADME, organism-based; parameters: dose 30 mg/kg, route oral; method in brief: as §1
[36] = Plasma concentration in femoral artery cannulated Lewis rat at 3 mg/kg, po after 0.25 hrs; type: ADME, organism-based; parameters: dose 3 mg/kg, route oral; method in brief: as §4
[37] = Plasma concentration in femoral artery cannulated Lewis rat at 3 mg/kg, po after 0.5 hrs; type: ADME, organism-based; parameters: dose 3 mg/kg, route oral; method in brief: as §4
[38] = Plasma concentration in femoral artery cannulated Lewis rat at 3 mg/kg, po after 2 hrs; type: ADME, organism-based; parameters: dose 3 mg/kg, route oral; method in brief: as §3
[39] = Plasma concentration in femoral artery cannulated Lewis rat at 3 mg/kg, po after 12 hrs; type: ADME, organism-based; parameters: dose 3 mg/kg, route oral; method in brief: as §3
[40] = Plasma concentration in femoral artery cannulated Lewis rat at 3 mg/kg, po after 16 hrs; type: ADME, organism-based; parameters: dose 3 mg/kg, route oral; method in brief: as §3
[41] = Plasma concentration in femoral artery cannulated Lewis rat at 3 mg/kg, po after 20 hrs; type: ADME, organism-based; parameters: dose 3 mg/kg, route oral; method in brief: as §3
[42] = Half life in Beagle dog at 1 mg/kg, po and 0.5 mg/kg, iv; settings: in vivo
[43] = Half life in rhesus monkey at 1 mg/kg, po and 0.5 mg/kg, iv; settings: in vivo

T1 sequence (P21453 whole entry): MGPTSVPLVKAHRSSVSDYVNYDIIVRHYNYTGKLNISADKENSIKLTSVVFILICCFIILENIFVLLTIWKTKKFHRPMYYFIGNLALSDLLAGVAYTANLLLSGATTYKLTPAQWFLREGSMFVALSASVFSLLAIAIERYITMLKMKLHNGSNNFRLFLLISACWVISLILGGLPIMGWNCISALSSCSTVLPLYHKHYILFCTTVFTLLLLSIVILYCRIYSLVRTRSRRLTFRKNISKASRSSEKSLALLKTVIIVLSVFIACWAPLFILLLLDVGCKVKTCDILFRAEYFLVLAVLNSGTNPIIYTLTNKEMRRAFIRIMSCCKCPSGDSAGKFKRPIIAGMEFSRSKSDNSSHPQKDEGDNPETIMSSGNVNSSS
Sphingosine 1-phosphate receptor 5, sequence (Q9H228 whole entry): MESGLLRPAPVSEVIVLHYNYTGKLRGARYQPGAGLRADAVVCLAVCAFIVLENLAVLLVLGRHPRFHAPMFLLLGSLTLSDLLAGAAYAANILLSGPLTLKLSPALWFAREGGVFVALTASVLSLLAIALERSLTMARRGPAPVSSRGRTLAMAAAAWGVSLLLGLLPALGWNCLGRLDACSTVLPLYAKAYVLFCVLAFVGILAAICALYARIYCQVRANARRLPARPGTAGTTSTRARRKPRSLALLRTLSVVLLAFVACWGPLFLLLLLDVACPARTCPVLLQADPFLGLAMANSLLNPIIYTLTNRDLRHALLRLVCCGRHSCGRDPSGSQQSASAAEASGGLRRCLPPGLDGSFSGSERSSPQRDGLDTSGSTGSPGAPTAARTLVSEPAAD

O=C(O)C1CN(Cc2ccc(OCc3cc(-c4ccccc4)c(C(F)(F)F)s3)cc2)C1
IC50 [1]: 1.2 nM (antagonist)
IC50 [2]: 23 nM (antagonist)
EC50 [3]: 0.5 nM (agonist)
ED50 (Mus musculus): 0.44 mg/kg
Activity (Rattus norvegicus [4]): 1530 µL⁻¹
Activity (Rattus norvegicus [5]): 1530 µL⁻¹
Activity (Rattus norvegicus [6]): 1430 µL⁻¹
Activity (Rattus norvegicus [7]): 68%
Activity (Rattus norvegicus [8]): 78%
Activity (Rattus norvegicus [9]): 78%
half-life [10]: 6.7 h
concentration at 32 h [11]: 34 nM
concentration at 48 h [12]: 13 nM
Activity (Rattus norvegicus [13]): 4400 µL⁻¹
Activity (Rattus norvegicus [14]): 4200 µL⁻¹
Activity (Rattus norvegicus [15]): 3330 µL⁻¹
Activity (Rattus norvegicus [16]): 1770 µL⁻¹
Activity (Rattus norvegicus [17]): 1330 µL⁻¹
Activity (Rattus norvegicus [18]): 1470 µL⁻¹
Activity (Rattus norvegicus [19]): 1530 µL⁻¹
Activity (Rattus norvegicus [20]): 1530 µL⁻¹
Activity (Rattus norvegicus [21]): 4000 µL⁻¹
Activity (Rattus norvegicus [22]): 4270 µL⁻¹
Activity (Rattus norvegicus [23]): 79%
clearance [24]: 12.3 mL/min/kg
Cmax [25]: 300 nM
Vd [26]: 1.6 L/kg
Cmax (Canis familiaris [27]): 1300 nM
bioavailability [28]: 66%
clearance [29]: 1.5 mL/min/kg
Vd [30]: 1.4 L/kg
bioavailability [31]: 76%
Activity (Rhesus monkey): Active
Activity (Canis familiaris [32]): Active
concentration at 24 h [33]: 22 nM
concentration at 24 h [34]: 95 nM
concentration at 24 h [35]: 1400 nM
concentration at 0.25 h [36]: 72 nM
concentration at 0.5 h [37]: 200 nM
concentration at 2 h [38]: 310 nM
concentration at 12 h [39]: 280 nM
concentration at 16 h [40]: 170 nM
concentration at 20 h [41]: 150 nM
half-life [42]: 9.7 h
half-life [43]: 12.5 h
